Results reported in ChEMBL document CHEMBL1781954, “Synthesis and antitumor activity of novel pyrido[2,3-d][1,2,4]triazolo[4,3-a]pyrimidin-5-one derivatives” (Eur J Med Chem, 2011).
≈ marks a conversion by molar mass, not a printed value.

System: MCF7
Test: Cytotoxicity against human MCF7 cells assessed as inhibition of cell viability after 48 hrs by Sulforhodamine B assay
Assay type: functional, cell-based
Details: MCF7, 48 h
Method in brief: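 MCF7 cells seeded at 10⁴ cells/well and left 24 h to attach. Compounds in DMSO diluted with saline were added at 0, 1, 2.5, 5 and 10 (triplicate wells per dose). After 48 h at 37 °C in 5% CO₂, cells were fixed with trichloroacetic acid and stained 30 min with 0.4% SRB in 1% acetic acid. Bound dye was recovered in Tris-EDTA and read on an ELISA reader. IC50 was taken from surviving fraction versus concentration curves.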

`O=c1[nH]c(=S)[nH]c2nc(-c3ccccc3)cc(-c3ccc(Cl)cc3)c12` gave an IC50 of 5.11 µg/mL (≈ 14 µM).

`O=c1c2c(-c3ccc(Cl)cc3)cc(-c3ccccc3)nc2nc2[nH]ncn12` was tested, and the IC50 was 21.6 µg/mL (≈ 57.8 µM).

With `Cc1n[nH]c2nc3nc(-c4ccccc4)cc(-c4ccc(Cl)cc4)c3c(=O)n12` the IC50 was > 50 µg/mL.

Work on `CCc1n[nH]c2nc3nc(-c4ccccc4)cc(-c4ccc(Cl)cc4)c3c(=O)n12` yielded an IC50 of 14 µg/mL (≈ 34.8 µM).

In the case of `O=c1[nH][nH]c2nc3nc(-c4ccccc4)cc(-c4ccc(Cl)cc4)c3c(=O)n12`, the IC50 is reported as 24.3 µg/mL (≈ 62.3 µM).

Molecule `O=c1c2c(-c3ccc(Cl)cc3)cc(-c3ccccc3)nc2nc2[nH][nH]c(=S)n12` has an IC50 of 6.78 µg/mL (≈ 16.7 µM).

For `CSc1n[nH]c2nc3nc(-c4ccccc4)cc(-c4ccc(Cl)cc4)c3c(=O)n12`, the IC50 was 3.89 µg/mL (≈ 9.26 µM).

Molecule `CCSc1n[nH]c2nc3nc(-c4ccccc4)cc(-c4ccc(Cl)cc4)c3c(=O)n12` has an IC50 of 5.2 µg/mL (≈ 12 µM).

`O=c1c2c(-c3ccc(Cl)cc3)cc(-c3ccccc3)nc2nc2[nH]nc(SCc3ccccc3)n12` was tested, and the IC50 was 12.6 µg/mL (≈ 25.4 µM).

For `CCOC(=O)CSc1n[nH]c2nc3nc(-c4ccccc4)cc(-c4ccc(Cl)cc4)c3c(=O)n12`, the IC50 was 4.5 µg/mL (≈ 9.15 µM).

`O=c1c2c(-c3ccc(Cl)cc3)cc(-c3ccccc3)nc2nc2[nH]nc(-c3ccccc3)n12` showed an IC50 of 9.22 µg/mL (≈ 20.5 µM).

With `Cc1ccc(-c2n[nH]c3nc4nc(-c5ccccc5)cc(-c5ccc(Cl)cc5)c4c(=O)n23)cc1` the IC50 was 9.07 µg/mL (≈ 19.6 µM).

In the case of `Nc1n[nH]c2nc3nc(-c4ccccc4)cc(-c4ccc(Cl)cc4)c3c(=O)n12`, the IC50 is reported as 3.74 µg/mL (≈ 9.62 µM).

Work on `O=c1c2c(-c3ccc(Cl)cc3)cc(-c3ccccc3)nc2nc2[nH]nc(CCl)n12` yielded an IC50 of 11.7 µg/mL (≈ 27.7 µM).
